In one data set the test system is Jurkat. Put plainly: Antiproliferative activity against human Jurkat cells after 48 hrs by MTT assay. Format: functional, cell-based. The method in brief:
(§1)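 Cells grown in DMEM (HeLa) or RPMI 1640 (Jurkat) with 10% FBS at 37 °C and 5% CO2. Seeded at 1 × 10^4 cells/well the day before, then exposed 48 h to 10−150 μM compound (final DMSO ≤0.15% v/v), with vehicle and etoposide controls. MTT read at 550 nm; IC50 from dose–response curves versus controls; mean ± SD, ≥3 experiments in duplicate.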
For orientation: Formazan colour is commonly taken as a measure of viable cells.

The subject of data set [1] is HeLa. Put plainly: Antiproliferative activity against human HeLa cells after 48 hrs by MTT assay. Format: functional, cell-based. The method in brief:
as §1

In data set [2] the target is T1, Heat shock protein HSP 90-alpha (Homo sapiens, UniProt P07900). As to the kind of experiment: Binding affinity to recombinant human HSP90 alpha by Surface plasmon resonance analysis. (In general: Surface plasmon resonance follows binding to a sensor surface in real time, without labels.)
For data set [3], the target named is T1, Heat shock protein HSP 90-alpha. As to the kind of experiment: Inhibition of HSP90 alpha in human HeLa cells assessed as effect on AKT phosphorylation at 10 uM after 48 hrs by Western blot analysis relative to GAPDH (reference value: 1). In kind it is cell-based. A general note: In western blotting, separated proteins are transferred to a membrane and probed.

Data set [4] has as its system HeLa. As to the kind of experiment: Effect on total Cdc2 expression in human HeLa cells at 20 uM after 48 hrs by Western blot analysis relative to GAPDH (reference value: 1). Format: ADME, cell-based.
Data set [5] concerns the target T1, Heat shock protein HSP 90-alpha. As to the kind of experiment: Inhibition of HSP90 alpha in human HeLa cells assessed as effect on ERK1 phosphorylation at 10 uM after 48 hrs by Western blot analysis relative to GAPDH (reference value: 1). In kind it is cell-based.
Data set [6] concerns HeLa. As to the kind of experiment: Effect on total ERK1 expression in human HeLa cells at 20 uM after 48 hrs by Western blot analysis relative to GAPDH (reference value: 1). Format: ADME, cell-based.
Data set [7] has as its target T1, Heat shock protein HSP 90-alpha. As to the kind of experiment: Inhibition of HSP90 alpha in human HeLa cells assessed as effect on CDC2/p34 phosphorylation at Thr161 residue at 10 uM after 48 hrs by Western blot analysis relative to GAPDH (reference value: 1). In kind it is cell-based.
The subject of data set [8] is HeLa. As to the kind of experiment: Effect on total Cdc2 expression in human HeLa cells at 10 uM after 48 hrs by Western blot analysis relative to GAPDH (reference value: 1). In kind it is ADME, cell-based.
Data set [9] concerns HeLa. Put plainly: Effect on total ERK1 expression in human HeLa cells at 10 uM after 48 hrs by Western blot analysis relative to GAPDH (reference value: 1). Format: ADME, cell-based.
Data set [10] deals with T1, Heat shock protein HSP 90-alpha. As to the kind of experiment: Inhibition of HSP90 alpha in human HeLa cells assessed as effect on Cyclin A expression at 20 uM after 48 hrs by Western blot analysis relative to GAPDH (reference value: 1). In kind it is cell-based.
In a further data set the test system is PBMC. Put plainly: Cytotoxicity against human PBMC up to 100 uM after 48 hrs by trypan blue exclusion assay. Format: cell-based.
For data set [11], the system named is HeLa. As to the kind of experiment: Cell cycle arrest in human HeLa cells assessed as accumulation at G2/M phase at 10 to 20 uM after 48 hrs by propidium iodide staining based flow cytometry. In kind it is functional. The method, boiled down: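 HeLa cells in DMEM with 10% FBS at 37 °C, 5% CO2, exposed to 10 or 20 μM for 48 h, DMSO vehicle (final ≤0.15%). Permeabilized cells stained with propidium iodide and analyzed by flow cytometry, 5000 events per sample. Percentages in hypodiploid, G0/G1, S and G2/M are given minus control values. Mean ± SD of three experiments run in duplicate.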

The target in data set [12] is T1, Heat shock protein HSP 90-alpha. As to the kind of experiment: Inhibition of HSP90 alpha in human HeLa cells assessed as effect on Cyclin A expression at 10 uM after 48 hrs by Western blot analysis relative to GAPDH (reference value: 1). In kind it is cell-based.
Data set [13] has the same target. As to the kind of experiment: Inhibition of HSP90 alpha in human HeLa cells assessed as effect on CDC2/p34 phosphorylation at Thr161 residue at 20 uM after 48 hrs by Western blot analysis relative to GAPDH (reference value: 1). In kind it is cell-based.
Data set [14] has the same target. Put plainly: Inhibition of HSP90 alpha in human HeLa cells assessed as effect on ERK1 phosphorylation at 20 uM after 48 hrs by Western blot analysis relative to GAPDH (reference value: 1). In kind it is cell-based.
For data set [15] the target is unchanged. As to the kind of experiment: Inhibition of HSP90 alpha in human HeLa cells assessed as effect on HSP90 expression at 10 uM after 48 hrs by Western blot analysis relative to alpha-tubulin (reference value: 1). Format: cell-based.
For data set [16] the target is unchanged. As to the kind of experiment: Inhibition of HSP90 alpha in human HeLa cells assessed as effect on EGFR expression at 20 uM after 48 hrs by Western blot analysis relative to GAPDH (reference value: 1). In kind it is cell-based.
For data set [17], the system named is HeLa. Put plainly: Effect on total AKT expression in human HeLa cells at 10 uM after 48 hrs by Western blot analysis relative to GAPDH (reference value: 1). Format: ADME, cell-based.
Data set [18] addresses T1, Heat shock protein HSP 90-alpha. As to the kind of experiment: Inhibition of HSP90 alpha in human HeLa cells assessed as effect on EGFR expression at 10 uM after 48 hrs by Western blot analysis relative to GAPDH (reference value: 1). In kind it is cell-based.
Data set [19] shares this target. As to the kind of experiment: Inhibition of HSP90 alpha in human HeLa cells assessed as effect on HSP70 expression at 10 uM after 48 hrs by Western blot analysis relative to alpha-tubulin (reference value: 1). In kind it is cell-based.
The target is the same in data set [20]. As to the kind of experiment: Inhibition of HSP90 alpha in human HeLa cells assessed as effect on HSP90 expression at 20 uM after 48 hrs by Western blot analysis relative to alpha-tubulin (reference value: 1). Format: cell-based.
Data set [21] concerns HeLa. As to the kind of experiment: Effect on total AKT expression in human HeLa cells at 20 uM after 48 hrs by Western blot analysis relative to GAPDH (reference value: 1). In kind it is ADME, cell-based.
The target in data set [22] is T1, Heat shock protein HSP 90-alpha. As to the kind of experiment: Inhibition of HSP90 alpha in human HeLa cells assessed as effect on HSP70 expression at 20 uM after 48 hrs by Western blot analysis relative to alpha-tubulin (reference value: 1). Format: cell-based.

Active and inactive are the calls of the source. The calls are words filed in the database; no cut-off is given here.

Usually IC50 stands for the concentration needed to halve the response being measured. Low values mean inhibition by little substance, high ones a need for much substance. What is called Kd is the equilibrium constant for the complex coming apart. Turning to `CC1=C2C[C@]3(C)CC[C@@H](C(C)C)[C@H]3C/C=C(/C)[C@@H]2CC1=O`, the IC50 in the data set on Jurkat and in the data set with HeLa [1] was greater than 20 µM in each case. In [2] (read-out: Kd), the Kd is 0.028 µM.

As for `CC1=C2C[C@]3(C)C(=O)C[C@@H](C(C)(C)O)[C@H]3C/C=C(/C)[C@@H]2CC1=O`, the IC50 in the data set on Jurkat and with HeLa [1] was greater than 20 µM throughout. The fold change (FC) in data set [3] turned out to be 0.3; with HeLa [4] it was 1.5; in data set [5] it was 0.5; with HeLa [6], 1.2; in data set [7], 0.2; in the data set on HeLa [8] it was 1.8. The “fold change (FC)” value in the data set with HeLa [9] is 1.2; in data set [10] it was 1.2; in [12], 1; in [13] it was 0.1; in data set [14], 0.3; in data set [15], 1.4. The fold change (FC) came to 1.4 in data set [16]; 1 in the data set with HeLa [17]; 1.3 in [18]; 1 in data set [19]; 1.3 in [20]; 1 with HeLa [21]. In addition, the fold change (FC) in data set [22] turned out to be 0.8. In addition, the Activity result in the data set with PBMC is listed as “Non-Toxic”. For the same compound, the outcome in the data set with HeLa [11] was Active. The Kd in data set [2] (read-out: Kd) amounted to 0.0153 µM.

`C/C1=C/C[C@@H]2[C@H](C(C)C)CC[C@@]2(C)CC23OC2(C)CC[C@@H]13` (stereo partly specified): the concentration for half-maximal inhibition (IC50) with Jurkat and in the data set on HeLa [1] was greater than 20 µM each time. Further, in data set [2], the Kd entry was “Not Active”.

Turning to `CC(=O)O[C@H]1C[C@@](O)(C(C)C)[C@H]2C/C=C(/C)[C@@H]3CC(=O)C(C)=C3C[C@]12C`, the concentration for half-maximal inhibition (IC50) in the data set on Jurkat and in the data set with HeLa [1] was greater than 20 µM each time. For the same compound, the Kd result in data set [2] was “Not Active”.

Regarding `C=C1CC[C@@H]2[C@H]1C[C@]1(C)CC[C@@H](C(C)C)[C@H]1C[C@H]1O[C@@]21C`, the IC50 in the data set on Jurkat and with HeLa [1] was greater than 20 µM in each case. Also, the Kd in data set [2] (read-out: Kd) was found to be 0.13 µM.

Take `C=C1CC[C@H]2/C(C)=C\C[C@@H]3[C@H](C(C)C)CC(=O)[C@@]3(C)C[C@@H]12`: the IC50 in the data set with Jurkat and with HeLa [1] was greater than 20 µM each time. Besides, in data set [2] (read-out: Kd), the Kd was 0.401 µM.

Consider `CC1=C2C[C@]3(C)C(=O)C=C(C(C)C)[C@H]3C/C=C(/C)[C@@H]2CC1=O`, for which the half-inhibitory concentration (IC50) in the data set with Jurkat and with HeLa [1] was greater than 20 µM throughout. Also, the Kd in data set [2] (read-out: Kd) came out at 1.74 µM.

Consider `CC1=C2C[C@@]3(C)O[C@@](C)([C@@H]2CC1=O)[C@H]1CC(=O)[C@@](C(C)C)(CC3=O)O1`, for which the IC50 with Jurkat and with HeLa [1] was greater than 20 µM throughout. The Kd in data set [2] (read-out: Kd) is 0.12 µM.

Consider `CC1=C2C[C@]3(C)C(=O)C[C@@H](C(C)C)[C@H]3C[C@H]3O[C@@]3(C)[C@@H]2CC1=O`, for which the 50% inhibitory concentration (IC50) in the data set with Jurkat and in the data set with HeLa [1] was greater than 20 µM each time. For the same compound, the dissociation constant Kd result in data set [2] was “Not Active”.

On to `CC1=CCC23OC4(C[C@]2(C)C(=O)C=C3C(C)C)[C@H](C)C(=O)C[C@@H]14` (stereo partly specified), for which the concentration for half-maximal inhibition (IC50) in the data set on Jurkat and in the data set on HeLa [1] was greater than 20 µM throughout. In addition, in data set [2] (read-out: Kd), the Kd came out at 0.217 µM.

Consider `CC1=C2C[C@]3(C)C(=O)C=C(C(C)C)C3CC(O)/C(C)=C\2CC1=O` (stereo partly specified), for which the IC50 with Jurkat and in the data set with HeLa [1] was greater than 20 µM each time. For the same compound, the Kd entry in [2] is “Not Active”.

As to `CC(C)[C@@H]1CC(=O)[C@@]2(C)/C=C3\C(CC[C@@]3(C)O)[C@]3(C)O[C@@H]3CC12` (stereo partly specified), the half-inhibitory concentration (IC50) in the data set with Jurkat and with HeLa [1] was greater than 20 µM in each case. Moreover, the Kd in [2] (read-out: Kd) is 0.045 µM.

For the compound `CC1=C2C[C@]3(C)C(=O)C[C@@H](C(C)C)[C@H]3C/C=C(/C)[C@@H]2CC1=O` [HYPOESTENONE], the IC50 in the data set with Jurkat and with HeLa [1] was greater than 20 µM throughout. Besides, the equilibrium dissociation constant (Kd) in [2] (read-out: Kd) was 1 µM.

On to `CC1=C2C[C@]3(C)C(=O)C=C(C(C)C)[C@H]3C[C@H]3O[C@@]3(C)[C@@H]2CC1=O`, for which the 50% inhibitory concentration (IC50) in the data set on Jurkat and with HeLa [1] was greater than 20 µM each time. Further, the Kd result in data set [2] is listed as “Not Active”.

On to `C/C1=C/C[C@@H]2[C@H](C(C)C)CC(=O)[C@@]2(C)/C=C2/C(C)CCC12` (stereo partly specified), for which the IC50 in the data set with Jurkat and with HeLa [1] was greater than 20 µM each time. For the same compound, in data set [2] (read-out: Kd), the Kd is 0.0205 µM.

Source of the values: ChEMBL document CHEMBL4422696, “Fusicoccane Diterpenes from Hypoestes forsskaolii as Heat Shock Protein 90 (Hsp90) Modulators” (J Nat Prod, 2019).
